Test results published in the RNAGym collection of RNA variant scans (doi:10.1038/s41586-018-0170-7).

B1: tRNA (parent)
chain: GUUCCGUUGGCGUAAUGGUAACGCGUCUCCCUCCUAAGGAGAAGACUGCGGGUUCGAGUCCCGUACGGAACG

Variants of: B1
Assay: yeast fitness, log relative to wild type (ln ratio); higher = fitter; tRNA-Arg(CCU), competitive growth, 37 C, 1 M NaCl
In short: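 A combinatorial tRNA-Arg(CCU) variant library was carried on a HIS3 centromeric plasmid in BY4742 lacking the chromosomal gene, from two independent transformations. Pools grew 4 generations in SC-HIS at 30 °C, then ~6.5 generations (~26.5 h) in SC-HIS 1M NaCl at 37 °C, with three outputs per input. Variants were counted by 125 bp paired-end Illumina sequencing. Fitness is ln of each genotype's generations (OD-scaled log2 output/input frequency, inverse-variance weighted across replicates) over the wild-type's.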

First: AGUCCGUUGGCGUAAUGGUAACGCGUUUCCCUCCUAAGGAGAAGACUGCGGGUUCGAGUCCCGUAAGGGUCG [G1A U2G C27U C66A A69G A70U]
Second: AGUCCGUUGGCGUAAUGGUAACGCGUUUCCCUCCUAAGGAGAAGAUUGCGGGUUCGAGUCCCGUAUGGAUUG [G1A U2G C27U C46U C66U A70U C71U]
The “yeast fitness (ln)” value of the first is higher: -0.187 for the first, -0.434 for the second.

First: AGUCCGUUGGCGUAAUGGUAACGCGUUUCCCUCCUAAGGAGACGACUGCGGGUUCGAGUCCCGUAAGGGAUG [G1A U2G C27U A43C C66A A69G C71U]
Second: AGUCCGUUGGCGUAAUGGUAACGCGUUUCCCUCCUAAGGAGAAGACUGCGGGUUCGAGUCCCGUACGGAUCG [G1A U2G C27U A70U]
The “yeast fitness (ln)” value of the first is higher: -0.297 for the first, -0.33 for the second.

Compared with AGUCCGUUGGCGUAAUGGUAACGCGUUUCCCUCCUAAGGAGAAGACUGCGGGUUCGAGUCCCGUACGGAGCG [G1A U2G C27U A70G], AGUCCGUUGGCGUAAUGGUAACGCGUUUCCCUCCUAAGGAGAAGACUGCGGGUUCGAGUCCCGUAAGGGGUG [G1A U2G C27U C66A A69G A70G C71U] is lower in “yeast fitness (ln)” value: -0.142 for the first, -0.265 for the second.

First: AGUCCGUUGGCGUAAUGGUAACGCGUUUCCCUCCUAAGGAGAAGAUUGCGGGUUCGAGUCCCGUAAGGGGUG [G1A U2G C27U C46U C66A A69G A70G C71U]
Second: AGUCCGUUGGCGUAAUGGUAACGCGUUUCCCUCCUAAGGAGAAGACUGCGGGUUCGAGUCCCGUACGGAGUG [G1A U2G C27U A70G C71U]
The “yeast fitness (ln)” value of the first is higher: -0.247 for the first, -0.371 for the second.

Going from AGUCCGUUGGCGUAAUGGUAACGCGUUUCCCUCCUAAGGAGACGACUGCGGGUUCGAGUCCCGUAUGGGUUG [G1A U2G C27U A43C C66U A69G A70U C71U] to AGUCCGUUGGCGUAAUGGUAACGCGUUUCCCUCCUAAGGAGAAGACUGCGGGUUCGAGUCCCGUAAGGAUUG [G1A U2G C27U C66A A70U C71U], the “yeast fitness (ln)” value rises from -0.332 to -0.243.

First: AGUCCGUUGGCGUAAUGGUAACGCGUUUCCCUCCUAAGGAGAAGAUUGCGGGUUCGAGUCCCGUACGGAUCG [G1A U2G C27U C46U A70U]
Second: AGUCCGUUGGCGUAAUGGUAACGCGUUUCCCUCCUAAGGAGAAGAUUGCGGGUUCGAGUCCCGUACGGAGCG [G1A U2G C27U C46U A70G]
The “yeast fitness (ln)” value of the first is lower: -0.293 for the first, -0.144 for the second.

Going from AGUCCGUUGGCGUAAUGGUAACGCGUUUCCCUCCUAAGGAGACGACUGCGGGUUCGAGUCCCGUAUGGGUCG [G1A U2G C27U A43C C66U A69G A70U] to AGUCCGUUGGCGUAAUGGUAACGCGUUUCCCUCCUAAGGAGACGACUGCGGGUUCGAGUCCCGUAUGGGGCG [G1A U2G C27U A43C C66U A69G A70G], the “yeast fitness (ln)” value falls from -0.363 to -0.492.

First: AGUCCGUUGGCGUAAUGGUAACGCGUUUCCCUCCUAAGGAGACGACUGCGGGUUCGAGUCCCGUAUGGGGUG [G1A U2G C27U A43C C66U A69G A70G C71U]
Second: AGUCCGUUGGCGUAAUGGUAACGCGUUUCCCUCCUAAGGAGAAGAUUGCGGGUUCGAGUCCCGUAAGGGUCG [G1A U2G C27U C46U C66A A69G A70U]
The “yeast fitness (ln)” value of the first is lower: -0.294 for the first, -0.191 for the second.

Compared with AGUCCGUUGGCGUAAUGGUAACGCGUUUCCCUCCUAAGGAGAAGACUGCGGGUUCGAGUCCCGUACGGGACG [G1A U2G C27U A69G], AGUCCGUUGGCGUAAUGGUAACGCGUUUCCCUCCUAAGGAGAAGAUUGCGGGUUCGAGUCCCGUAUGGGAUG [G1A U2G C27U C46U C66U A69G C71U] is lower in “yeast fitness (ln)” value: -0.145 for the first, -0.307 for the second.

Going from AGUCCGUUGGCGUAAUGGUAACGCGUUUCCCUCCUAAGGAGAAGAUUGCGGGUUCGAGUCCCGUAAGGAUUG [G1A U2G C27U C46U C66A A70U C71U] to AGUCCGUUGGCGUAAUGGUAACGCGUUUCCCUCCUAAGGAGAAGACUGCGGGUUCGAGUCCCGUAUGGAACG [G1A U2G C27U C66U], the “yeast fitness (ln)” value rises from -0.185 to -0.174.

Going from AGUCCGUUGGCGUAAUGGUAACGCGUUUCCCUCCUAAGGAGAAGACUGCGGGUUCGAGUCCCGUACGGGGUG [G1A U2G C27U A69G A70G C71U] to AGUCCGUUGGCGUAAUGGUAACGCGUUUCCCUCCUAAGGAGACGACUGCGGGUUCGAGUCCCGUAAGGAUCG [G1A U2G C27U A43C C66A A70U], the “yeast fitness (ln)” value rises from -0.241 to -0.195.

Compared with AGUCCGUUGGCGUAAUGGUAACGCGUUUCCCUCCUAAGGAGACGACUGCGGGUUCGAGUCCCGUAAGGAGCG [G1A U2G C27U A43C C66A A70G], AGUCCGUUGGCGUAAUGGUAACGCGUUUCCCUCCUAAGGAGAAGACUGCGGGUUCGAGUCCCGUAUGGGUCG [G1A U2G C27U C66U A69G A70U] is lower in “yeast fitness (ln)” value: -0.255 for the first, -0.35 for the second.

First: AGUCCGUUGGCGUAAUGGUAACGCGUUUCCCUCCUAAGGAGAAGACUGCGGGUUCGAGUCCCGUAUGGGGCG [G1A U2G C27U C66U A69G A70G]
Second: AGUCCGUUGGCGUAAUGGUAACGCGUUUCCCUCCUAAGGAGAAGAUUGCGGGUUCGAGUCCCGUAAGGAACG [G1A U2G C27U C46U C66A]
The “yeast fitness (ln)” value of the first is lower: -0.26 for the first, -0.0584 for the second.

Going from AGUCCGUUGGCGUAAUGGUAACGCGUUUCCCUCCUAAGGAGAAGAUUGCGGGUUCGAGUCCCGUAUGGAACG [G1A U2G C27U C46U C66U] to AGUCCGUUGGCGUAAUGGUAACGCGUUUCCCUCCUAAGGAGAAGACUGCGGGUUCGAGUCCCGUAUGGGAUG [G1A U2G C27U C66U A69G C71U], the “yeast fitness (ln)” value falls from -0.185 to -0.395.

Compared with AGUCCGUUGGCGUAAUGGUAACGCGUUUCCCUCCUAAGGAGACGACUGCGGGUUCGAGUCCCGUAAGGAGUG [G1A U2G C27U A43C C66A A70G C71U], AGUCCGUUGGCGUAAUGGUAACGCGUUUCCCUCCUAAGGAGACGACUGCGGGUUCGAGUCCCGUAUGGAGCG [G1A U2G C27U A43C C66U A70G] is higher in “yeast fitness (ln)” value: -0.317 for the first, -0.315 for the second.

Going from AGUCCGUUGGCGUAAUGGUAACGCGUUUCCCUCCUAAGGAGACGACUGCGGGUUCGAGUCCCGUAUGGAUCG [G1A U2G C27U A43C C66U A70U] to AGUCCGUUGGCGUAAUGGUAACGCGUUUCCCUCCUAAGGAGACGACUGCGGGUUCGAGUCCCGUAUGGAGUG [G1A U2G C27U A43C C66U A70G C71U], the “yeast fitness (ln)” value falls from -0.282 to -0.383.

Going from AGUCCGUUGGCGUAAUGGUAACGCGUUUCCCUCCUAAGGAGAAGAUUGCGGGUUCGAGUCCCGUAAGGAAUG [G1A U2G C27U C46U C66A C71U] to AGUCCGUUGGCGUAAUGGUAACGCGUUUCCCUCCUAAGGAGAAGACUGCGGGUUCGAGUCCCGUACGGGGCG [G1A U2G C27U A69G A70G], the “yeast fitness (ln)” value falls from -0.0936 to -0.242.

Compared with AGUCCGUUGGCGUAAUGGUAACGCGUUUCCCUCCUAAGGAGAAGACUGCGGGUUCGAGUCCCGUACGGGUCG [G1A U2G C27U A69G A70U], AGUCCGUUGGCGUAAUGGUAACGCGUUUCCCUCCUAAGGAGAAGAUUGCGGGUUCGAGUCCCGUAAGGGUUG [G1A U2G C27U C46U C66A A69G A70U C71U] is lower in “yeast fitness (ln)” value: -0.188 for the first, -0.476 for the second.

Compared with AGUCCGUUGGCGUAAUGGUAACGCGUUUCCCUCCUAAGGAGACGACUGCGGGUUCGAGUCCCGUAAGGAAUG [G1A U2G C27U A43C C66A C71U], AGUCCGUUGGCGUAAUGGUAACGCGUUUCCCUCCUAAGGAGAAGACUGCGGGUUCGAGUCCCGUACGGAUUG [G1A U2G C27U A70U C71U] is higher in “yeast fitness (ln)” value: -0.377 for the first, -0.0262 for the second.
